ChEMBL document CHEMBL4219124, “Alleviating CYP and hERG liabilities by structure optimization of dihydrofuran-fused tricyclic benzo[d]imidazole series - Potent, selective and orally efficacious microsomal prostaglandin E synthase-1 (mPGES-1) inhibitors: Part-2” (Bioorg Med Chem Lett, 2018)

Test system: Cavia porcellus
Assay: Analgesic activity in Dunkin-Hartley guinea pig hyperalgesia pain model assessed as inhibition of LPS-induced hyperalgesia at 10 mg/kg, po administered 2 hrs prior to LPS challenge measured after 4.5 hrs relative to control
Assay type: functional
Outline: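 Guinea pigs received compound orally, once daily, at 10, 30 or 100 mg/kg, 2 h before LPS was injected into the plantar surface of the right paw. Saline-injected animals served as the comparison for thermal hyperalgesia. Plasma and brain drug levels taken 7 h after dosing, mean of n = 6–9 per group, from a single experiment.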

SMILES: O=C(O)Cc1ccccc1Nc1c(Cl)cccc1Cl [DICLOFENAC]
- inhibition in vivo at 10 mg/kg: 85%
